Measured values from ChEMBL document CHEMBL4334422, “Toxicities and beneficial protection of H2S donors based on nonsteroidal anti-inflammatory drugs” (Medchemcomm, 2019).
Calls of active or inactive are those of the source. No cut-off for these calls is given here.

Experiments:
[1] = Toxicity in Wistar kyoto rat assessed as reduction in intestinal mucosal congestion symptoms at 10 mg/kg, ip administered for 14 days by H and E staining based optical microscopic method; type: organism-based; conditions: in vivo, 336 h
Procedure, shortened: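 WKY rats, 3 per group, were dosed for 14 days, with the compound at 10 mg/kg per dose and the ibuprofen comparator at 6.1 mg/kg. Rats were anaesthetised with ether and killed by cervical dislocation. Stomach and intestine were sectioned at 5-10 µm, stained with haematoxylin and eosin, and examined by optical microscopy.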

[2] = Toxicity in Wistar kyoto rat assessed as swollen renal cells at 10 mg/kg, ip administered for 14 days by H and E staining based assay; type: organism-based; conditions: in vivo, 336 h
Procedure, shortened: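 WKY rats were dosed intraperitoneally at 10 mg/kg daily for 14 days, using the 10% 1,3-propanediol vehicle, with a vehicle control group. Liver and kidney were collected and fixed immediately in 4% glutaraldehyde. Sections were stained with haematoxylin and eosin and scored for structural change under light microscopy.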

H9c2 [3] = assay: Cytoprotective activity against H2O2-induced toxicity in rat H9c2 cells assessed as increase in cell repair at 10 to 80 uM pretreated with compound followed by H2O2 addition and measured after 1 to 8 hrs by giemsa staining based microscopic method; type: functional
Procedure, shortened: (§1)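 H9c2 cells were injured with H₂O₂ (400 µM) for 1, 4 or 8 h to give light, medium and heavy damage, in the presence of compound at 10–80 µM. Acetaminophen or ibuprofen served as controls. Viability was measured as mean ± SD of three experiments. SOD and MDA contents were measured as mean ± SD of four experiments. Morphology was assessed by Giemsa staining under light microscopy.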

Rattus norvegicus [4] = assay: Cardioprotective activity in SHR rat assessed as change in muscle fiber mitochondria at 10 mg/kg, ip administered for 14 days by TEM analysis; type: functional, organism-based
Procedure, shortened: (§2)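 SHRs were given 10 mg·kg⁻¹ intraperitoneally per day for 14 consecutive days, with an ibuprofen comparator and a normal control. Myocardial tissue was then removed. Sections were HE-stained for light microscopy and also examined by transmission electron microscopy at 6000, 10000 and 20000-fold.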

Rattus norvegicus [5] = assay: Cardioprotective activity in SHR rat assessed as change in muscle fiber nature at 10 mg/kg, ip administered for 14 days by TEM analysis; type: functional, organism-based; procedure, shortened: as §2
H9c2 [6] = assay: Cytoprotective activity against H2O2-induced toxicity in rat H9c2 cells assessed as reduction in cell de-fromation at 10 to 80 uM pretreated with compound followed by H2O2 addition and measured after 1 to 8 hrs by giemsa staining based microscopic method; type: functional; procedure, shortened: as §1

CC(C)Cc1ccc(C(C)C(=O)Oc2ccc(C(N)=S)cc2)cc1 (stereo unspecified)
Activity [1]: Non-Toxic

CC(C)Cc1ccc(C(C)C(=O)Oc2ccc(-c3cc(=S)ss3)cc2)cc1 (stereo unspecified)
Activity [2]: Toxic

CC(=O)Nc1ccc(OC(=O)CCCCC2CCSS2)cc1 (stereo unspecified)
Activity (H9c2 [3]): Active | Activity (Rattus norvegicus [4]): Active | Activity (Rattus norvegicus [5]): Active | Activity (H9c2 [6]): Active
